The source made the active and inactive calls. No cut-off for these calls is given here.
Columns and labels:
[1] = In vitro Inhibitory concentration against phospholipase A2 activity of synovial fluid; parameters: species or system Homo sapiens
Mus musculus [2] = assay: Edema ratio expressed as weight of edematous leg to 100/weight of normal leg in mice upon injection of 300 uM compound pre-incubated with 1 ug phospholipase A2 of Naja melanoleuca at 37 degree C for 1 h into mice foot pads; assay type: functional
In short: (§1)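 Each PLA2 enzyme (1 µg) was preincubated with compound (300 µM) at 37 °C for 1 h, then injected into the right hind footpad of mice (22–24 g) in saline. The left footpad received saline as control. After 45 min the mice were killed, and both legs were cut at the ankle and weighed. Edema ratio = edematous leg weight × 100 / normal leg weight. Results given as mean SD (n = 4); Student's t test, P < 0.05.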

Naja naja [3] = assay: Percent inhibition of hyaluronidase from Naja naja naja venom; parameters: concentration or dose not given beside the values; conditions: concentration not given here
Protobothrops elegans [4] = assay: Percent inhibition of hyaluronidase from Trimeresurus elegans venom; parameters: concentration or dose not given beside the values; conditions: concentration not given here
Mus musculus [5] = assay: Edema ratio expressed as weight of edematous leg to 100/weight of normal leg in mice upon injection of 300 uM compound pre-incubated with 1 ug phospholipase A2 of Echis carinatus at 37 C for 1 h into the mice foot pads; assay type: functional; in short: as §1
Daboia russelii russelii [6] = assay: Percent inhibition of hyaluronidase from Vipera russelli russelli venom; parameters: concentration or dose not given beside the values; conditions: concentration not given here
Mus musculus [7] = assay: Edema ratio expressed as weight of edematous leg to 100/weight of normal leg in mice upon injection of 300 uM compound preincubated with 1 ug phospholipase A2 of Trimeresurus flavoviridis at 37 C for 1 hr into the mice foot pads; assay type: functional; in short: as §1
Mus musculus [8] = assay: Edema ratio expressed as weight of edematous leg to 100/weight of normal leg in mice upon injection of 300 uM compound preincubated with 1 ug phospholipase A2 of Synovial fluid at 37 C for 1 hr into the mice foot pads; assay type: functional; in short: as §1
[9] = target: Acidic phospholipase A2 EC-I (Echis carinatus, UniProt Q7T3S7); assay: In vitro inhibitory concentration against phospholipase A2 of Echis carinatus venom
Basic phospholipase A2 1 = target: T1, Basic phospholipase A2 1 (Naja melanoleuca, UniProt P00599); assay: In vitro inhibitory concentration against phospholipase A2 of Naja melanoleuca venom
T1 sequence (P00599 whole entry): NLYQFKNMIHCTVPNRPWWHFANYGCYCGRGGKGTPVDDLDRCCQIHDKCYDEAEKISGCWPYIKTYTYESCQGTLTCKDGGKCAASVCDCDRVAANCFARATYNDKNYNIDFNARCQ

[10] = target: T2, Basic phospholipase A2 PLA-A (Trimeresurus flavoviridis, UniProt P59264); assay: In vitro inhibitory concentration against phospholipase A2 of Trimeresurus flavoviridis venom; parameters: species or system Protobothrops flavoviridis
T2 sequence (P59264 whole entry): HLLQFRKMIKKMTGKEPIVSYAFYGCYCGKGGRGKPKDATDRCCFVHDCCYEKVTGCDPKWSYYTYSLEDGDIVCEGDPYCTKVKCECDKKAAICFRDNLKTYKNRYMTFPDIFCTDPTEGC

Naja naja [11] = assay: Percent inhibition of hyaluronidase from Naja naja naja venom; NI = No inhibition
Daboia russelii russelii [12] = assay: Percent inhibition of hyaluronidase from Vipera russelli russelli venom; NI = No inhibition
Naja melanoleuca = assay: Percent inhibition of hyaluronidase from Naja melanoleuca venom; NI = No inhibition
Protobothrops elegans [13] = assay: Percent inhibition of hyaluronidase from Trimeresurus elegans venom; NI = No inhibition

Chain of Acidic phospholipase A2 EC-I (Q7T3S7 17-136 limits assumed): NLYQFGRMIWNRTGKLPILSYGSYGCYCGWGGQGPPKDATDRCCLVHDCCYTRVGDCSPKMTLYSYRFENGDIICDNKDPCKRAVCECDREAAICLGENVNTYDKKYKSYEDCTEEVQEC

SMILES	IC50 [1]	Ratio (Mus musculus [2])	inhibition (Naja naja [3])	inhibition (Protobothrops elegans [4])	Ratio (Mus musculus [5])	inhibition (Daboia russelii russelii [6])	Ratio (Mus musculus [7])	Ratio (Mus musculus [8])	IC50 [9]	IC50 (Basic phospholipase A2 1)	IC50 [10]	inhibition (Naja naja [11])	inhibition (Daboia russelii russelii [12])	inhibition (Naja melanoleuca)	inhibition (Protobothrops elegans [13])
Cc1ccc(OC(=O)c2cccc(Cl)c2)c(C(=O)c2cccc(Cl)c2)c1	2.5 µM	101	89.3%	92.5%	101	87.8%	102	101	2.3 µM	2.9 µM	2.5 µM				
O=C(Oc1ccc(Cl)cc1C(=O)c1cccc(Cl)c1Cl)c1ccccc1	32 µM	104	85.3%	76.8%	103	71.6%	105	102	40 µM	53 µM	46 µM				
C[C@H]1[C@H](C)CC[C@]2(C(=O)O)CC[C@]3(C)C(=CC[C@@H]4[C@@]5(C)CC[C@H](O)C(C)(C)[C@@H]5CC[C@]43C)[C@H]12 [URSOLIC ACID]									2.3 µM	2.9 µM					
Cc1cc(C(=O)c2cccc(Cl)c2Cl)ccc1OC(=O)c1ccccc1	156 µM			33.1%		26.2%			112 µM	132 µM	89 µM	inactive			
Cc1ccc(OC(=O)c2ccccc2C)c(C(=O)c2ccccc2C)c1	86 µM	102	58.7%	42.4%				106	105 µM	98 µM	139 µM		inactive		
Cc1ccc(C(=O)Oc2ccc(C(=O)c3ccccc3C)cc2C)cc1	56 µM		42.4%	48.9%		36.9%		101	87 µM	73 µM	75 µM				
Cc1ccc(C(=O)Oc2ccc(C)cc2C(=O)c2ccc(C)cc2)cc1	123 µM	103	69.3%	76.8%		46%			96 µM	57 µM	108 µM			inactive	
Cc1ccc(OC(=O)c2ccccc2)c(C(=O)c2ccccc2)c1	46 µM		13.9%			28.2%	105	109	94 µM	60 µM	69 µM			inactive	inactive

Source: ChEMBL document CHEMBL1142819, “Synthesis of benzoyl phenyl benzoates as effective inhibitors for phospholipase A2 and hyaluronidase enzymes” (Bioorg Med Chem Lett, 2005)
